Experimental data gathered from unrelated publications.
Compare with care: the assays were run in different laboratories.
Cell line: Vero
Observed: cell growth or viability

SMILES | method | time | CC50
CC1(c2ccccc2O)Nn2c(nc(-c3ccc(Cl)cc3)c(C#N)c2=O)N1C(Cc1c[nH]c2ccccc12)C(=O)O (stereo not drawn) | MTT | 72 h | 500 µg/mL
CN(C)N1C(=O)c2ccccc2C1CB1OC(C)(C)C(C)(C)O1 (stereo not drawn) |  |  | 204 µM
O=C(Nc1ccc(Cl)c(C(F)(F)F)c1)c1ccccc1O | MTT | 72 h | < 10 µg/mL
c1ccc(NCc2ccc(Oc3ccccn3)cc2)cc1 | MTT | 72 h | > 300 µM
O=C(Nc1ccc(Cl)cc1)c1cc(Cl)ccc1O | MTT | 72 h | 20 µg/mL
C[C@@H]1[C@H](O)[C@@H](C)/C=C/C=C/C=C/C=C/C=C/C=C/C=C/[C@H](O[C@@H]2O[C@H](C)[C@@H](O)[C@H](N)[C@@H]2O)C[C@@H]2O[C@](O)(C[C@@H](O)C[C@@H](O)[C@H](O)CC[C@@H](O)C[C@@H](O)CC(=O)O[C@H]1C)C[C@H](O)[C@H]2C(=O)O |  |  | 7.7 µM
COC(=O)N[C@H](C(=O)N1C[C@@H](N=[N+]=[N-])C[C@H]1c1nc(Br)c(-c2ccc(-c3ccc(-c4[nH]c([C@@H]5C[C@H](N=[N+]=[N-])CN5C(=O)[C@@H](NC(=O)OC)C(C)C)nc4Br)cc3)cc2)[nH]1)C(C)C |  |  | > 100 µM
CC(=O)C1=C(C)N2NC(C)(c3ccccc3O)N(C(Cc3c[nH]c4ccccc34)C(=O)O)C2=NC1c1ccc(Cl)cc1 (stereo not drawn) | MTT | 72 h | 500 µg/mL
NC(=O)c1ncn([C@@H]2O[C@H](CO)[C@@H](O)[C@H]2O)n1 | MTT | 72 h | > 200 µM
O=C(Nc1ccc(F)c(F)c1)c1cc(Cl)ccc1O | MTT | 72 h | < 5 µg/mL
Cc1ccccc1NCc1ccc(Oc2ccccn2)cc1 | MTT | 72 h | > 300 µM
CC(C(=O)O)N1c2nc(-c3ccc(Cl)cc3)c(C#N)c(=O)n2NC1(C)c1ccccc1O (stereo not drawn) | MTT | 72 h | 250 µg/mL
O=C(Nc1cccc(C(F)(F)F)c1)c1cc(Cl)ccc1O | MTT | 72 h | < 5 µg/mL
Cc1ccc(NCc2ccc(Oc3ccccn3)cc2)cc1 | MTT | 72 h | > 300 µM
CCOC(=O)C1=C(C)N2NC(c3ccccc3O)N(C(Cc3c[nH]c4ccccc34)C(=O)O)C2=NC1c1ccc(Cl)cc1 (stereo not drawn) | MTT | 72 h | 250 µg/mL
Clc1ccc(NCc2ccc(Oc3ccccn3)cc2)cc1 | MTT | 72 h | > 300 µM
O=C(Nc1ccc(Cl)c(C(F)(F)F)c1)c1cc(Cl)ccc1O | MTT | 72 h | 5 µg/mL
Fc1ccccc1NCc1ccc(Oc2ccccn2)cc1 | MTT | 72 h | > 300 µM
C[C@H]1COc2c(N3CCN(C)CC3)c(F)cc3c(=O)c(C(=O)O)cn1c23 | MTT | 72 h | > 100 µg/mL
Clc1cccc(NCc2ccc(Oc3ccccn3)cc2)c1 | MTT | 72 h | > 300 µM
CC(C)(CO)C(=O)SCCOP(=O)(NCc1ccccc1)OC[C@H]1O[C@@H](n2cnc3c(=O)[nH]c(N)nc32)[C@](C)(O)[C@@H]1O (mixture of isomers) |  |  | > 100 µM
